In data set [1] the target is cAMP-dependent protein kinase catalytic subunit PRKX (Homo sapiens, UniProt P51817). The experiment in a line: Inhibition of PRKX (unknown origin).
The subject of data set [2] is Mus musculus. The experiment in a line: Antialzheimer activity in 5XFAD mouse assessed as microglial elimination in thalamus by measuring reduction in Thio-S positive plaques at 1200 ppm administered as rodent chow for 14 weeks by Thio-S staining based confocal microscopic analysis. The data set is classed as functional, organism-based. As to conditions: route po.
Data set [3] concerns the target Tyrosine-protein kinase CSK (Homo sapiens, UniProt P41240). Put plainly: Inhibition of CSK (unknown origin).
Data set [4] is described as follows: Effect on Clec7a gene expression in wild type mouse hippocampus at 1200 ppm administered as rodent chow starting from 1.5 months and measured after 7 months by RNA-Seq analysis (reference value: 0.034 to 0.503 RPKM). The format is functional. As to conditions: route po, time 5.5 months, 4015 h. Summed up: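 WT and 5xFAD mice were treated with 1200 ppm PLX5622 chow or control chow from 1.5 to 7 months of age. Brains were microdissected into cortex, hippocampus and thalamus, and RNA was extracted from tissue powder. Whole-transcriptome RNA-Seq libraries were sequenced, with n = 4 per group per region (48 samples).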

For data set [5], the system named is Mus musculus. Put plainly: Antialzheimer activity in 5XFAD mouse assessed as percent change in claudin-5 intensity of Thio-S negative retro spinal cortex at 1200 ppm administered as rodent chow starting from 1.5 months and measured after 4 months by immunolabeling analysis relative to control. The data set is classed as functional. As to conditions: route po, time 2.5 months, 1825 h.

The nature of data set [6]: Effect on Hexb gene expression in 5XFAD mouse cortex at 1200 ppm administered as rodent chow starting from 1.5 months and measured after 7 months by RNA-Seq analysis (reference value: 70.260 to 103.252 RPKM). The format is functional. As to conditions: route po, time 5.5 months, 4015 h.
Data set [7] in a line: Effect on Dusp5 gene expression in wildtype mouse hippocampus assessed as percent change in Reads Per kilo base per Million mapped reads at 1200 ppm administered as rodent chow starting from 1.5 months and measured after 7 months by RNA-Seq analysis (reference value: 75.632 to 114.605 %). The format is functional. As to conditions: route po, time 5.5 months, 4015 h.
Data set [8] in a line: Prevention of Gls gene downregulation in 5XFAD mouse hippocampus assessed as percent change in Reads Per kilo base per Million mapped reads at 1200 ppm administered as rodent chow starting from 1.5 months and measured after 7 months by RNA-Seq analysis (reference value: 58.522 to 73.849 %). As to conditions: route po, time 5.5 months, 4015 h. The data set is classed as functional.

A short description of data set [9]: Clearance in dog at 1.00 mg/kg, iv administered as single dose. The data set is classed as ADME, organism-based, Canis lupus familiaris. As to conditions: in vivo.
For data set [10], the target named is T1, Macrophage colony-stimulating factor 1 receptor (Mus musculus) (UniProt P09581).
T1 sequence (whole entry): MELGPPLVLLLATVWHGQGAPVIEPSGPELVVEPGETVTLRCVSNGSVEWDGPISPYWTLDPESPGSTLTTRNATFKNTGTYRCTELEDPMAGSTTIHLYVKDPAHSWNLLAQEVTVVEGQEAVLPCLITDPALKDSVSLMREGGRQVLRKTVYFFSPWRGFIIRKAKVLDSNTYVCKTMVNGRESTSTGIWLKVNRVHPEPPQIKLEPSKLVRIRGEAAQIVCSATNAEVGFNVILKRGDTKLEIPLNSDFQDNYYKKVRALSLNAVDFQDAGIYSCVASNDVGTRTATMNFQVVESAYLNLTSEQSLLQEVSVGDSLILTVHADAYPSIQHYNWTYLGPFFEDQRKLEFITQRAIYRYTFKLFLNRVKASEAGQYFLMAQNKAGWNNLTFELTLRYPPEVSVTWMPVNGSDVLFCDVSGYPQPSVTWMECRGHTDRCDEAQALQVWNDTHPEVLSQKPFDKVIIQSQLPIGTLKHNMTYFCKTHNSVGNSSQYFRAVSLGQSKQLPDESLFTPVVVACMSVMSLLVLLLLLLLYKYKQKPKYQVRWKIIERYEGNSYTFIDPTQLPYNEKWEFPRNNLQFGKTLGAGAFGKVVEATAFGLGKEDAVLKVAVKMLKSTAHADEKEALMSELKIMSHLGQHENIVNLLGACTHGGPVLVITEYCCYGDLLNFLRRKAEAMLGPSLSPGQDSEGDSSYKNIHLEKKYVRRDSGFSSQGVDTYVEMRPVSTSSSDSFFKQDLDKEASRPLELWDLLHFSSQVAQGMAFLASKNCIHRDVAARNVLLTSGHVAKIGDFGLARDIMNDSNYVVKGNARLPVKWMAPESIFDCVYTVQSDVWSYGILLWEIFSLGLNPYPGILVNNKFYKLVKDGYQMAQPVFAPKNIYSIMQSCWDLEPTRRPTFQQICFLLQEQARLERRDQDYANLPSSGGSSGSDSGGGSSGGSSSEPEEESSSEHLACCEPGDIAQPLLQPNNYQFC
The experiment in a line: In vivo inhibition of CSF1R in wildtype mouse assessed as number of GFAP positive cell per FOV in somatosensory cortex at 1200 ppm administered as rodent chow for 10 to 24 weeks by immunolabelling based confocal microscopic analysis (reference value: 4 to 34). The format is functional. As to conditions: route po, time 10-24 weeks.

Data set [11] addresses Beta-adrenergic receptor kinase 1 (Homo sapiens, UniProt P25098). Put plainly: Inhibition of ADRBK1 (unknown origin).
Data set [12] addresses Cytoplasmic tyrosine-protein kinase BMX (Homo sapiens, UniProt P51813). Put plainly: Inhibition of BMX (unknown origin).
Data set [13] deals with Inhibitor of nuclear factor kappa-B kinase subunit beta (Homo sapiens, UniProt O14920). Put plainly: Inhibition of IKBKB (unknown origin).
A short description of data set [14]: Toxicity in wildtype mouse assessed as number of entries to perimeter zone at 1200 ppm administered as rodent chow for 10 to 24 weeks by Open field test (reference value: 20 to 64). As to conditions: in vivo, po, time 10-24 weeks.
Data set [15] deals with Mus musculus. Put plainly: Antialzheimer activity in 5XFAD mouse assessed as number of Iba positive cells per FOV in retro spinal cortex at 1200 ppm administered as rodent chow starting from 1.5 months and measured after 7 months (reference value: 473 to 792). The format is functional. As to conditions: route po, time 5.5 months, 4015 h.
Data set [16] has as its target T1, Macrophage colony-stimulating factor 1 receptor (Mus musculus). The experiment in a line: In vivo inhibition of CSF1R in wildtype mouse assessed as iron reactivity by measuring hemosiderin intensity of prussian blue staining in thalamus at 1200 ppm administered as rodent chow starting from 1.5 months and measured after 7 months by confocal microscopic analysis (reference value: 0.068 to 2.717 a.u.). The data set is classed as functional. As to conditions: route po, time 5.5 months. Summed up:
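Wild-type or 5xFAD mice fed PLX5622 (1200 ppm) in AIN-76A chow from 1.5 months of age, examined in 4- and 7-month-old cohorts. Brain sections stained with a Prussian blue kit per kit instructions to detect iron deposits (microbleeds).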

Data set [17] deals with Tyrosine-protein kinase HCK (Homo sapiens, UniProt P08631). Put plainly: Inhibition of HCK (unknown origin).
The subject of data set [18] is Mus musculus. Put plainly: Antialzheimer activity in 5XFAD mouse assessed as average speed at 1200 ppm administered as rodent chow for 10 to 24 weeks by Open field test (reference value: 0.024 to 0.076 meter/s). The format is functional. As to conditions: route po, time 10-24 weeks.
Data set [19] in a line: AUC (0 to infinity) in mouse at 45 mg/kg, po administered as single dose via gavage. As to conditions: in vivo. The format is ADME, organism-based.
Data set [20] concerns Mus musculus. The experiment in a line: Antialzheimer activity in 5XFAD mouse assessed as reduction in myeloid cell numbers in subiculum at 1200 ppm administered as rodent chow starting from 1.5 months and measured after 7 months by immunolabeling based confocal microscopic analysis relative to control. Details: scale not given: the % may be the effect or the level left. As to conditions: route po, time 5.5 months, 4015 h. The format is functional.

The structures appear in SMILES notation. Calls of active or inactive are those of the source. The calls are words filed in the database; no cut-off is given here.

The results in this text go back to ChEMBL document CHEMBL5649170, “Sustained microglial depletion with CSF1R inhibitor impairs parenchymal plaque development in an Alzheimer's disease model” (Nat Commun, 2019).

What is called IC50 is the concentration that gives 50% inhibition. A word on the clearance: it is a measure of how efficiently the substance is removed, as volume per time. Usually AUC(0-inf) stands for total exposure, with the tail of the curve extrapolated.

Sequence of Tyrosine-protein kinase CSK (P41240 whole entry): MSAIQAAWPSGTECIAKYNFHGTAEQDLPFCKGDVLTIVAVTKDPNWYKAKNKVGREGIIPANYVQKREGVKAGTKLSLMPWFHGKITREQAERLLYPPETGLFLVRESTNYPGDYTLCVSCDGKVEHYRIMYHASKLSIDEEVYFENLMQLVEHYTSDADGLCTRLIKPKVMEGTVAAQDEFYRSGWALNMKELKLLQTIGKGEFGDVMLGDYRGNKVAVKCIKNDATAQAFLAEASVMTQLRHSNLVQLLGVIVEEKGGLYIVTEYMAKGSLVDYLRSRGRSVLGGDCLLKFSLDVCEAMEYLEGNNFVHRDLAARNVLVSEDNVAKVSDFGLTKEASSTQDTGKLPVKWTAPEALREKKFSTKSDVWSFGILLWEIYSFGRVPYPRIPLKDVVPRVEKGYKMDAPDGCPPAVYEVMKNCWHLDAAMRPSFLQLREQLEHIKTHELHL
Sequence of cAMP-dependent protein kinase catalytic subunit PRKX (P51817 whole entry): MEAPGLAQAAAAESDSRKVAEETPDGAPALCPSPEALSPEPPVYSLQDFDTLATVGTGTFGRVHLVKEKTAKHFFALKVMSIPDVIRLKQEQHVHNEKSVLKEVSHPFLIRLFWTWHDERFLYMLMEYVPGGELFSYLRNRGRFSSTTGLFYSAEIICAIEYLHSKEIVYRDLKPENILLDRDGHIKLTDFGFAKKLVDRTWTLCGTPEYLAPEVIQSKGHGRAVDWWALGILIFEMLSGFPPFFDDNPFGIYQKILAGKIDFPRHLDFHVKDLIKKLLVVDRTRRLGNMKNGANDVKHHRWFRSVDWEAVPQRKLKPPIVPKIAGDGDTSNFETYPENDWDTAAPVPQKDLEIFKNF
Sequence of Beta-adrenergic receptor kinase 1 (P25098 whole entry): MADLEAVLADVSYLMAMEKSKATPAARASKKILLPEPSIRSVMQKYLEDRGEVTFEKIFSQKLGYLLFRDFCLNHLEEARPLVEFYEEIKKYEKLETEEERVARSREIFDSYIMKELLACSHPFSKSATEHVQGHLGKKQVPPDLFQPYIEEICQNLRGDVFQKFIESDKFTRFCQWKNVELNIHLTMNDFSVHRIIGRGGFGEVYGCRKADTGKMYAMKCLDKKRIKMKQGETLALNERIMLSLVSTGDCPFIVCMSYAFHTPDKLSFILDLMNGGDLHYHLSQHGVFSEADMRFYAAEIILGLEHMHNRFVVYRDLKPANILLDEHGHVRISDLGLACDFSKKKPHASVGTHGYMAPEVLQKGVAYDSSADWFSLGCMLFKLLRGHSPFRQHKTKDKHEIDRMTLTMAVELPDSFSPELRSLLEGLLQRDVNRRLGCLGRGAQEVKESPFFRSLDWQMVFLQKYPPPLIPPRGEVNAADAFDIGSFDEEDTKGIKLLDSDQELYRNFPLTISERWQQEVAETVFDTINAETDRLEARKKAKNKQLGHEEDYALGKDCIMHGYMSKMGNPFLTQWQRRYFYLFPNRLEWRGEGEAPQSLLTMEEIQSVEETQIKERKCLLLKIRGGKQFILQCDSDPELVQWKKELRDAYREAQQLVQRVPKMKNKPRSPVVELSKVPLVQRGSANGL
Sequence of Tyrosine-protein kinase HCK (P08631 whole entry): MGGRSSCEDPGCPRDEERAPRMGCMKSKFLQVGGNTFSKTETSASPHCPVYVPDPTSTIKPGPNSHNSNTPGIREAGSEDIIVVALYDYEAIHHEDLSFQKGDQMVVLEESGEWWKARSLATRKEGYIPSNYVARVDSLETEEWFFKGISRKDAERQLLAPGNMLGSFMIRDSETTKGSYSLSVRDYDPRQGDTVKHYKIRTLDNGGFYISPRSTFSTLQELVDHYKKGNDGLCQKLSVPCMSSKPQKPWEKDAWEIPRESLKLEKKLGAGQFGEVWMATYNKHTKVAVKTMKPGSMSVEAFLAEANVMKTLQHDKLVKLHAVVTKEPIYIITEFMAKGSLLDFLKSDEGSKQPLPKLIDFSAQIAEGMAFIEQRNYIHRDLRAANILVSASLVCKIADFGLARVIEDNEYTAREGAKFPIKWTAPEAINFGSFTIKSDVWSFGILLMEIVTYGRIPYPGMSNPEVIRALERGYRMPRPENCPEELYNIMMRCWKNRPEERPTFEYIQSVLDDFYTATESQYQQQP
Sequence of Inhibitor of nuclear factor kappa-B kinase subunit beta (O14920 whole entry): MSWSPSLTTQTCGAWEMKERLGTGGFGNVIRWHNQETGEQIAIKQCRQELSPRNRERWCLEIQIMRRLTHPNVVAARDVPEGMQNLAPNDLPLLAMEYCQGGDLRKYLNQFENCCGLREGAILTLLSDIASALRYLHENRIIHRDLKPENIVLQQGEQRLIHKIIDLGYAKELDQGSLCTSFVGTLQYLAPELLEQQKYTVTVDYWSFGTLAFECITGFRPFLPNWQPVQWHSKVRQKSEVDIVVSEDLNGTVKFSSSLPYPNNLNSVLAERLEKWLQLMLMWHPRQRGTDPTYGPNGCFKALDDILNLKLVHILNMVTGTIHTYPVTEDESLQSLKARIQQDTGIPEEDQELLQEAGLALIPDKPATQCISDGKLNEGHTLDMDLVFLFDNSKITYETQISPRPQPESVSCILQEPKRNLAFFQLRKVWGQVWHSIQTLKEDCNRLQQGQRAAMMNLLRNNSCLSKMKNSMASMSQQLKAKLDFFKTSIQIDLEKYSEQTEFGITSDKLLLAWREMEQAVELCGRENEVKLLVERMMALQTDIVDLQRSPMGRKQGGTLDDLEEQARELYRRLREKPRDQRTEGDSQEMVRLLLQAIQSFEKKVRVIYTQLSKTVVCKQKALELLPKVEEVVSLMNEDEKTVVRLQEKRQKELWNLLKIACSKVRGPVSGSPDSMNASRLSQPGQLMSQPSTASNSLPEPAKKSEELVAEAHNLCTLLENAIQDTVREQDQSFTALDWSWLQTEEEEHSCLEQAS
Sequence of Cytoplasmic tyrosine-protein kinase BMX (P51813 whole entry): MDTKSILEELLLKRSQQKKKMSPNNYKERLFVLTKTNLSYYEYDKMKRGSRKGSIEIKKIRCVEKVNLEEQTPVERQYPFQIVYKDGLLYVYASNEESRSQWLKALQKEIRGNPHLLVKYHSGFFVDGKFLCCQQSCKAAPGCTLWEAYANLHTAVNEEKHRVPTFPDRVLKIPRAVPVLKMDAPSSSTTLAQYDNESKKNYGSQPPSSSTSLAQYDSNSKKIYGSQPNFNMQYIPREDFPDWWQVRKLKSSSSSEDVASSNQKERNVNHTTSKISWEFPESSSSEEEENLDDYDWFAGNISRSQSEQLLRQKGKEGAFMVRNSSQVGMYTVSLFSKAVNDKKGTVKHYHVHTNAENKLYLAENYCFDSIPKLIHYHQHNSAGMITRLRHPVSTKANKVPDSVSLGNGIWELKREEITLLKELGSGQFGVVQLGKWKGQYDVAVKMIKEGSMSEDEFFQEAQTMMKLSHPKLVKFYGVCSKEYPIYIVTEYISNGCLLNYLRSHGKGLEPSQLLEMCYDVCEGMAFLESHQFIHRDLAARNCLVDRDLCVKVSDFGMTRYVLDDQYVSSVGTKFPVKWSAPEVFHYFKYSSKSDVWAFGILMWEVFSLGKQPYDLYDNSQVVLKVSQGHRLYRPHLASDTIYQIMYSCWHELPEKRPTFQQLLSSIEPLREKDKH

With `COc1ncc(F)cc1CNc1ccc(Cc2c[nH]c3ncc(C)cc23)c(F)n1` [PLX-5622], the IC50 in data set [1], in data set [3], in data set [11], in data set [12], in [13] and in data set [17] was > 1000 nM each time. Besides, in the data set on Mus musculus [2], the outcome was inactive. The Activity was 0.04 RPKM in data set [4]; 70.238% in the data set on Mus musculus [5]; 11.641 RPKM in data set [6]; 94.671% in data set [7]; 77.958% in data set [8]; 5 in data set [10]. The Activity in data set [14] was found to be 13; in the data set on Mus musculus [15] it was 2; in the data set with Mus musculus [18] it was 0.03 meter/s; with Mus musculus [20] it was 77%. This molecule also registered a clearance in data set [9] of 3 mL/min/kg. Further, in data set [16], the Flu intensity stood at 0.086 a.u. In data set [19], the area under the curve AUC(0-inf) came to 215 µg·h/mL.
